{"source": "paper PMC2606940", "about": "(The Journal of General Physiology, 2009)", "key": {"CLC-0 E166A mutant": {"target": "T1, CLC-0 E166A mutant (Torpedo marmorata, UniProt P21564, C212S/E166A)", "T1 sequence (P21564 1-805 E166A/C212S)": "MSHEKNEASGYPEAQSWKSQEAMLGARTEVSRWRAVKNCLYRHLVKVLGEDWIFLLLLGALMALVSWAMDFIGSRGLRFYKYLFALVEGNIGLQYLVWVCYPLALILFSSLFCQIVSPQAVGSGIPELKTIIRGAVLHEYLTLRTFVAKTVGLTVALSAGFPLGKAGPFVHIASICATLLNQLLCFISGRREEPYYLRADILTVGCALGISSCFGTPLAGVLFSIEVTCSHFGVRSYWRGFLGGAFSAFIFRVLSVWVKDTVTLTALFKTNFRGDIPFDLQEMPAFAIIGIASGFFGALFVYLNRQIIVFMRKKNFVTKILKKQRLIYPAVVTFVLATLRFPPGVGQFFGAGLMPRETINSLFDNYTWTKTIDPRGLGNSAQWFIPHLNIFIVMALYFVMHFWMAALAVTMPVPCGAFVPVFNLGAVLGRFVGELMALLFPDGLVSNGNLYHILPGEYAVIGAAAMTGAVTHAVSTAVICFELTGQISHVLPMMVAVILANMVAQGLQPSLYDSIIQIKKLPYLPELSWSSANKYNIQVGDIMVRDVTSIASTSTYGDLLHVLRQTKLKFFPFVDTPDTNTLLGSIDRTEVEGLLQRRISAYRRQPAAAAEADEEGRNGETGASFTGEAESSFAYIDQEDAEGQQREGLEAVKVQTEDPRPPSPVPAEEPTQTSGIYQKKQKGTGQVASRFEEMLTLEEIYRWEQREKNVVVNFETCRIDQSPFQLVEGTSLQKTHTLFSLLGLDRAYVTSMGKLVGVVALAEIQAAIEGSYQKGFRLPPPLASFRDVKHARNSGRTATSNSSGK", "settings": "ref Traverso et al., 2003; cited from earlier work"}, "[1]": {"target": "T2, CLC-0 E166C/K519E mutant (E127/K519E) (Torpedo marmorata, UniProt P21564, C212S/E166C/K519E)", "T2 sequence (P21564 1-805 E166C/C212S/K519E)": "T1 sequence (P21564 1-805 E166A/C212S) with A166C, K519E", "type": "cell-based", "outline": "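CLC-0 mutants in the C212S background were transfected into HEK293 cells with lipofectamine and recorded 1–3 d later as excised inside-out patches. Both sides held 130 mM NaCl, 5 mM MgCl2, 10 mM HEPES and 1 mM EGTA, pH 7.4. CPA was perfused continuously onto the cytoplasmic face. Steady-state current over the last 10 ms was normalized to bracketing blocker-free controls and fitted to a Langmuir function for K1/2. Values are mean ± SEM of ~4–6 patches.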"}}, "note": "Numbering of substitutions follows the chain as printed. Where two headings read alike, the source gives them in different places.", "data": [{"smiles": "O=C(O)COc1ccc(Cl)cc1", "note": "[CPA, p-chlorophenoxy acetate]", "values": [{"measurement": "CPA-blocking affinity of E166A relative to wild-type channel (higher)", "setting": "CLC-0 E166A mutant", "result": "> 100", "unit": "fold"}, {"measurement": "IC50", "setting": "[1]; read-out: Apparent affinity (K1/2), −40 mV", "result": "730 ± 59", "unit": "µM"}, {"measurement": "IC50", "setting": "[1]; read-out: Apparent affinity (K1/2), −60 mV", "result": "516 ± 46", "unit": "µM"}, {"measurement": "IC50", "setting": "[1]; read-out: Apparent affinity (K1/2), −80 mV", "result": "377 ± 39", "unit": "µM"}, {"measurement": "IC50", "setting": "[1]; read-out: Apparent affinity (K1/2), −100 mV", "result": "277 ± 37", "unit": "µM"}, {"measurement": "IC50", "setting": "[1]; read-out: Apparent affinity (K1/2), −120 mV", "result": "203 ± 34", "unit": "µM"}, {"measurement": "IC50", "setting": "[1]; read-out: Apparent affinity (K1/2), −140 mV", "result": "158 ± 31", "unit": "µM"}, {"measurement": "IC50", "setting": "[1]; read-out: Apparent affinity (K1/2), −160 mV", "result": "115 ± 25", "unit": "µM"}, {"measurement": "IC50", "setting": "[1]; read-out: K1/2, −140 mV (Fig. 6)", "result": "~160", "unit": "µM"}, {"measurement": "apparent kon", "setting": "[1]; −160 mV", "result": 110000, "unit": "M⁻¹ s⁻¹"}]}]}
